# Legend:
# Integrin alpha-4/beta-7 = biological target: T1, Integrin alpha-4/beta-7 (Homo sapiens, UniProt P13612+P26010); test: Inhibition of alpha-4-beta-7/MAdCAM interactions; type: protein-complex assay
# T1 sequence (P13612 whole entry): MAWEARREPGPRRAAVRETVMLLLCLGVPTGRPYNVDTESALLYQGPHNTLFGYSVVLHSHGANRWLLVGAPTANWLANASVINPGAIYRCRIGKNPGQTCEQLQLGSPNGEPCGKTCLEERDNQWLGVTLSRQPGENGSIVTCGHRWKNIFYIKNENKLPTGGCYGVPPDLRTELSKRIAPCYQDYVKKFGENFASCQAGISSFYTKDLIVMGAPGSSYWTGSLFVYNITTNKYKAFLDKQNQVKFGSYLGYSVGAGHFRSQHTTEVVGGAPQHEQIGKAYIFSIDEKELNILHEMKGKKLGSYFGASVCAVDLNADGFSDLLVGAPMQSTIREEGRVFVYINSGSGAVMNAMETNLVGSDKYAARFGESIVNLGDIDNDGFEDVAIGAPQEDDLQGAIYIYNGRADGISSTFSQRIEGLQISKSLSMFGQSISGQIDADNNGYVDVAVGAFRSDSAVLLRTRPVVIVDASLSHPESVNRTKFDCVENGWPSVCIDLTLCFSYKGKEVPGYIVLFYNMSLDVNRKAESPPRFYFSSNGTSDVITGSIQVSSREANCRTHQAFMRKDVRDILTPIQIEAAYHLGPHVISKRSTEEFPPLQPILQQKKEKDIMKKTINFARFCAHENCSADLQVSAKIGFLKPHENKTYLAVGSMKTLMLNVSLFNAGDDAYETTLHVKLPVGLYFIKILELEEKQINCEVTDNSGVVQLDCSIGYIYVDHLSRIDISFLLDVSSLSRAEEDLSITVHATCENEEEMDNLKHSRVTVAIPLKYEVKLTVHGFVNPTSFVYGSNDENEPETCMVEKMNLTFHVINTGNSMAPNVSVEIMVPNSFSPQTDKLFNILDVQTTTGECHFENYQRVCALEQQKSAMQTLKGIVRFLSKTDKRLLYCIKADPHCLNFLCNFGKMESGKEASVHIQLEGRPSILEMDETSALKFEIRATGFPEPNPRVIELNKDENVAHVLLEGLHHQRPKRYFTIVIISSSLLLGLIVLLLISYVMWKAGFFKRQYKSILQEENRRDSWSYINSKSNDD
# T1 sequence (P26010 whole entry): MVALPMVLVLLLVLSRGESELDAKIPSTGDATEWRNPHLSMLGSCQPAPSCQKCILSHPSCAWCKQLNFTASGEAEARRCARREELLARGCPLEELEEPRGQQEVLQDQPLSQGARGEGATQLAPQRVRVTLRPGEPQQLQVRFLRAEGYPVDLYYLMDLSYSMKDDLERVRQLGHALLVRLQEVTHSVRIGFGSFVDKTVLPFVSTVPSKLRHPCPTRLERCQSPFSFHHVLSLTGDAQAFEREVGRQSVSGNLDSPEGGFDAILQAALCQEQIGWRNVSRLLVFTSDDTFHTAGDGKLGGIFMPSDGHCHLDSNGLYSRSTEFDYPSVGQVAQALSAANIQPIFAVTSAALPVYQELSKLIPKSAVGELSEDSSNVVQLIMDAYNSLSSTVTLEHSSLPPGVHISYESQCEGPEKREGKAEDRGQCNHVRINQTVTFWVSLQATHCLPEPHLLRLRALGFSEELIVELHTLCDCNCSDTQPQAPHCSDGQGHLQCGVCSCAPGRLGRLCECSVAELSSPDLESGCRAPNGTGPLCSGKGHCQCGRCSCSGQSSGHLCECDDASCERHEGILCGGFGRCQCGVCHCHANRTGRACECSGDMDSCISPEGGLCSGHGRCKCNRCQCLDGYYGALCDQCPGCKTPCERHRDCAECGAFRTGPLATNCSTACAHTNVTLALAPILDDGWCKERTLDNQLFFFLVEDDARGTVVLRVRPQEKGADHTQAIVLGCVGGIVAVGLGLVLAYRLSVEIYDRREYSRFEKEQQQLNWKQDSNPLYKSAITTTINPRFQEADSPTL
# Summary of the method: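 Plates carried anti-human IgG capture antibody, then 100 ng MAdCAM-Ig (30 min, room temperature), then were blocked 1 h at 37 °C. H33342-labelled 38-β7 cells (8×10^5/mL, Ca2+/Mg2+ 1.0 mM) were preincubated 10 min at 37 °C with peptide. They adhered 30 min at 37 °C, and unbound cells were spun off inversely at 50g. Values are mean ± SD of ≥3 experiments.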
# [1] = biological target: T2, Integrin alpha-4/beta-7 (Homo sapiens) (UniProt P13612+P26010); test: Ability to inhibit adhesion of alpha4-beta7 integrin expressing 38-beta7 lymphoma cells to chinese hamster ovary (CHO) cells stably transfected with MAdCAM-1; type: cell-based
# Summary of the method: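 38-β7 lymphoma cells (α4β7+) labelled 30 min at 37 °C with 12 μg/mL H33342, then 8×10^5/mL in buffer with 1.0 mM Ca2+/Mg2+. Preincubated 10 min at 37 °C with peptide at 1 mg/mL final. Allowed to adhere 30 min at 37 °C to confluent MAdCAM-1-transfected CHO monolayers (seeded 24 h before). Nonadherent cells removed by inverse centrifugation. Result given as % of medium control, mean of two experiments.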
# PBL = test: Effect on human PBL cell binding to Laminin.; type: cell-based
# Summary of the method: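 Human PBL labelled with H33342 (12 μg/mL, 30 min, 37 °C), resuspended at 8×10^5/mL with 1.0 mM Ca2+ and Mg2+. Peptides at 1 mg/mL final were preincubated with the cells for 10 min at 37 °C. Cells then adhered 30 min at 37 °C to plates coated 16 h at 4 °C with 2 μg/well laminin (pH 9.4 carbonate). Read-out is % of medium control, mean ± SD of ≥3 experiments.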
# [2] = biological target: T2, Integrin alpha-4/beta-7 (Homo sapiens); test: Inhibition of alpha4-beta7 lymphoma cell binding to CHO-VCAM-1 cells.; type: cell-based
# [3] = biological target: Integrin alpha-4/beta-1 (Homo sapiens) (UniProt P05556+P13612); test: Inhibition of alpha4-beta1 lymphoma cell binding to CHO-VCAM-1 cells.; type: cell-based
SMILES,IC50 (Integrin alpha-4/beta-7),Adhesion [1],Adhesion [2],Adhesion [3],Adhesion (PBL)
CC(C)C[C@H](NC(=O)c1cc2ccccc2cn1)C(=O)N[C@@H](CC(=O)O)C(=O)N[C@H](C(N)=O)[C@@H](C)O,465 µM,–,–,–,–
CC(C)C[C@@H]1NC(=O)[C@@H](Cc2ccccc2)NC(=O)[C@H]2CCCN2C(=O)[C@@H](C)NC(=O)[C@H]([C@@H](C)O)NC(=O)[C@@H](CC(=O)O)NC1=O,–,7%,36%,109%,–
CC(C)C[C@@H]1NC(=O)[C@H](Cc2ccccc2)NC(=O)[C@H]2CCCN2C(=O)[C@H](CC(=O)O)NC(=O)[C@H]([C@@H](C)O)NC(=O)[C@H](CC(=O)O)NC1=O,163 µM,–,–,–,–
CC(C)C[C@@H]1NC(=O)[C@H](Cc2ccc(O)cc2)NC(=O)[C@H]2CCCN2C(=O)[C@H](CC(=O)O)NC(=O)[C@H]([C@@H](C)O)NC(=O)[C@H](CC(=O)O)NC1=O,308 µM,–,–,–,–
CC(C)C[C@@H]1NC(=O)[C@H](Cc2ccccc2)NC(=O)[C@H]2CCCN2C(=O)[C@H](C)NC(=O)[C@H]([C@@H](C)O)NC(=O)[C@H](CC(=O)O)NC1=O,292 µM,–,–,–,–
CC(C)C[C@@H]1NC(=O)[C@@H](Cc2ccc(O)cc2)NC(=O)[C@H]2CCCN2C(=O)[C@@H](CC(=O)O)NC(=O)[C@H]([C@@H](C)O)NC(=O)[C@@H](CC(=O)O)NC1=O,–,3%,37%,78%,111%
CC(C)C[C@@H]1NC(=O)[C@@H](Cc2ccccc2)NC(=O)[C@H]2CCCN2C(=O)[C@@H](CC(=O)O)NC(=O)[C@H]([C@@H](C)O)NC(=O)[C@@H](CC(=O)O)NC1=O,–,3%,38%,72%,95%

# Second part, led by results:
IC50 (Integrin alpha-4/beta-7),Adhesion [1],Adhesion [2],Adhesion [3],SMILES,Adhesion (PBL)
317 µM,–,–,–,CSCC[C@@H]1NC(=O)[C@H]2CCCN2C(=O)[C@H](CC(=O)O)NC(=O)[C@H]([C@@H](C)O)NC(=O)[C@H](CC(=O)O)NC(=O)[C@H](CC(C)C)NC1=O,–
–,9%,27%,74%,CC(C)C[C@@H]1NC(=O)[C@@H](Cc2c[nH]cn2)NC(=O)[C@H]2CCCN2C(=O)[C@@H](CC(=O)O)NC(=O)[C@H]([C@@H](C)O)NC(=O)[C@@H](CC(=O)O)NC1=O,114%
301 µM,–,–,–,CC(C)C[C@@H]1NC(=O)[C@H](Cc2c[nH]cn2)NC(=O)[C@H]2CCCN2C(=O)[C@H](CC(=O)O)NC(=O)[C@H]([C@@H](C)O)NC(=O)[C@H](CC(=O)O)NC1=O,–
–,15%,36%,108%,CSCC[C@H]1NC(=O)[C@H]2CCCN2C(=O)[C@@H](CC(=O)O)NC(=O)[C@H]([C@@H](C)O)NC(=O)[C@@H](CC(=O)O)NC(=O)[C@H](CC(C)C)NC1=O,102%
